Like-named read-outs stand apart in the source and are kept apart here.

For data set [1], the system named is K562. Description: NucView caspase 3 activity assay by flow cytometry. The note with it: for EC50: Homo sapiens, K562, 24 h, read-out: AP50 (50% induction of apoptosis), Caspase 3 activity assay (C3); for The lowest dose of polyphenols at which there was a significant induction of apoptosis compared to the vehicle control: K562, caspase 3 activity, 24 h, p<0.05. Format: cell-based, human. Summed up: (§1)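 Seeded at 0.5 x 10⁶ cells/well and treated 24 h, with series of 0–50 or 0–250 µM depending on compound. Normalized to vehicle (0% apoptosis). Mean ± STD, three independent experiments in triplicate. One-way ANOVA/Tukey, p<0.05. AP50 = concentration giving 50% apoptotic cells.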
For orientation: A flow cytometer gives signals particle by particle.

Data set [2] deals with MOLT-3. Description: Cell cycle analysis, propidium iodide flow cytometry. Format: cell-based, human. The note with it: MOLT-3, IC50 dose, 24 h. In outline:
(§2)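 Seeded at 0.5 x 10^6 cells per well in 12-well plates and treated 24 h at the IC50 concentration of each test compound from CellTiter-Glo. Cells were pelleted (400 g, 5 min), PBS-washed and fixed in 80% ethanol overnight at -20 °C. Staining used 50 µg/mL PI plus RNase overnight at 4 °C.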

Data set [3] has as its system HL60. Description: CellTiter-Glo luminescent cell viability assay. The format is cell-based, human. The note with it: HL60, 24 h, doses 0, 2, 10, 50, 250, 500 µM, p<0.05. Summed up:
(§3)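 Cells grown in RPMI 1640 with 10% FBS, 1.5 mM L-glutamine and penicillin/streptomycin at 37 °C, 5% CO2. Seeded at 2.5 x 10³ cells/well and exposed 24 h to ethanol-dissolved test compound (0, 2, 10, 50, 250, 500 µM) with 0.1% ethanol vehicle. ATP luminescence normalized to vehicle (100%). IC50 taken from linear regression. Lowest significant dose set by one-way ANOVA/Tukey, p<0.05. Triplicates, three independent experiments.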

The subject of data set [4] is lymphoid cell lines. Description: Apoptosis. The format is cell-based. The following applies: Homo sapiens.
Data set [5] has as its system KG1a. Description: CellTiter-Glo luminescent cell viability assay. Format: cell-based, human. The note with it: 24 h; for IC50: Homo sapiens, KG-1a, read-out: IC50 (50% inhibition of cellular proliferation); for The lowest dose of polyphenols at which there was a significant inhibition of cell proliferation compared to the vehicle control: KG1a, doses 0, 2, 10, 50, 250, 500 µM, p<0.05. Summed up:
as §3
On the technique in general: In ATP-based viability assays light output follows the ATP content of the culture.

Data set [6] has as its system U937. Description: Hoechst 33342 nuclear morphological analysis of apoptosis. Format: cell-based. The following applies: Homo sapiens, U-937, 24 h, read-out: AP50 (50% induction of apoptosis), Hoechst 33342 staining (Hoe). In outline: (§4)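 Seeded at 0.5 x 10⁶ cells/well in 12-well plates and treated 24 h. Cells were pelleted (400 g, 5 min, 4 °C), washed in PBS, fixed in 4% paraformaldehyde, cytospun, air-dried, then stained with 10 μg/ml Hoechst 33342 for 10 min in the dark. Fluorescence microscopy: 200 cells counted, scored by condensed/intense nuclei, shrinkage, blebbing and apoptotic bodies. % apoptotic nuclei calculated. AP50 = concentration giving 50% apoptotic cells.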

In data set [7] the test system is all leukemia cell lines. Description: CellTiter-Glo assay, summary over the leukemia panel. Format: cell-based, human. The following applies: for IC50: Homo sapiens, 24 h, read-out: IC50 values (range over leukemia cell lines). Summed up: (§5)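 Cells plated at 2.5 x 10^3 per well in complete RPMI 1640 (10% FBS, 37 °C, 5% CO2). Test compounds dissolved in ethanol and dosed at 2–500 µM for 24 h; vehicle control was 0.1% (v/v) ethanol. Viability was read as ATP luminescence, normalised to vehicle (100%). IC50 was taken from linear regression of each curve. Triplicates, three independent experiments.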

In data set [8] the test system is THP-1. Description: Cell cycle analysis, propidium iodide flow cytometry. The following applies: THP-1, IC50 dose, 24 h; for Percentage of cells in G0/G1 phase of cell cycle (significant accumulation): vehicle control G0/G1 = 42.3%. Format: cell-based, human. Summed up: as §2
The subject of data set [9] is non-tumor cord blood (CD34+) cells. Description: CellTiter-Glo luminescent cell viability assay. Format: cell-based. The note with it: 24 h; for IC50: read-out: IC50 (50% inhibition of cellular proliferation), CD34+ non-tumour control cells, 24 h treatment; for The lowest dose of polyphenols at which there was a significant inhibition of cell proliferation compared to the vehicle control: CD34+ non-tumour control cells, doses 0, 2, 10, 50, 250, 500 µM, p<0.05. In outline: as §3

The test system of data set [10] is KG1a. Description: Cell cycle analysis, propidium iodide flow cytometry. The format is cell-based, human. The following applies: IC50 dose, 24 h. In outline:
as §2

In data set [11] the test system is lung (A549) and leukemia (HL-60) cell lines. The following applies: 24 h; cited from earlier work.
The test system of data set [12] is K562. Description: Cell cycle analysis, propidium iodide flow cytometry. The format is cell-based, human. The note with it: K562, IC50 dose, 24 h. Summed up: as §2
Data set [13] relates to CCRF-CEM. Description: Hoechst 33342 nuclear morphological analysis of apoptosis. The following applies: Homo sapiens, 24 h, read-out: AP50 (50% induction of apoptosis), Hoechst 33342 staining (Hoe). Format: cell-based. In outline: as §4
Data set [14] relates to K562. The description is as above. The format is cell-based. The note with it: Homo sapiens, K562, 24 h, read-out: AP50 (50% induction of apoptosis), Hoechst 33342 staining (Hoe). Summed up: as §4
For data set [15], the system named is THP-1. Description: NucView caspase 3 activity assay by flow cytometry. The format is cell-based, human. The note with it: for EC50: Homo sapiens, THP-1, 24 h, read-out: AP50 (50% induction of apoptosis), Caspase 3 activity assay (C3); for The lowest dose of polyphenols at which there was a significant induction of apoptosis compared to the vehicle control: THP-1, caspase 3 activity, 24 h, p<0.05. Summed up:
as §1

Data set [16] concerns CCRF-CEM. Description: CellTiter-Glo luminescent cell viability assay. Format: cell-based, human. The following applies: 24 h, doses 0, 2, 10, 50, 250, 500 µM, p<0.05. Summed up: as §3
Data set [17] deals with JURKAT. Description: CellTiter-Glo luminescent cell viability assay. The note with it: 24 h, doses 0, 2, 10, 50, 250, 500 µM, p<0.05. Format: cell-based, human. Summed up: as §3
Data set [18] relates to myeloid cell lines. Description: Apoptosis. Format: cell-based. The following applies: Homo sapiens, 24 h, read-out: AP50 values (range in myeloid cell lines).
Data set [19] has as its system myeloid cell lines. Description: CellTiter-Glo assay, summary over myeloid lines. Format: cell-based. The note with it: Homo sapiens, 24 h, read-out: IC50 (range in myeloid cell lines). In outline: as §5
In data set [20] the test system is lymphoid cell lines. Description: CellTiter-Glo assay, summary over lymphoid lines. The note with it: Homo sapiens, 24 h, read-out: IC50 (range in lymphoid cell lines). Format: cell-based. Summed up:
as §5

Data set [21] relates to all leukemia cell lines. Description: Apoptosis. The following applies: Homo sapiens, 24 h, read-out: AP50 values (range over leukemia cell lines). Format: cell-based, human.
For data set [22], the system named is colorectal cancer cells (SW480, HT-29 and Caco-2). The note with it: SW480, HT-29 and Caco-2, 24 h treatments; cited from earlier work.
In data set [23] the test system is human cervical cancer cells (HeLa). The note with it: cited from earlier work.
For data set [24] the following is noted: cited from earlier work.

Consider `C(=C\c1ccccc1)/c1ccccc1` [Trans-Stilbene, Trans-stilbene], for which the EC50 was > 500 µM in data set [1]; 40 to 460 µM in data set [4] (read-out: AP50 values in three lymphoid cell lines); 225 µM in [6]; 200 µM in [13]; 460 µM in [14]; > 500 µM in data set [15]. For the same molecule, the “The lowest dose of polyphenols at which there was a significant induction of apoptosis compared to the vehicle control” value in data set [1] came to 50 µM; in data set [15], 250 µM. The “Percentage of cells in G0/G1 phase of cell cycle (significant accumulation)” value was “G0/G1 = 69%” in data set [2] (vehicle control G0/G1 = 64.5%) and “G0/G1 =53%” in data set [8]. Also, the “The lowest dose of polyphenols at which there was a significant inhibition of cell proliferation compared to the vehicle control” value in data set [3] is reported as 50 µM; in data set [5] it was 50 µM; in [9] it was 250 µM; in [16] it was 50 µM; in data set [17], 50 µM. For the same molecule, the IC50 in [5] is 250 µM; in data set [7], 109 to 500 µM; in data set [9], 500 µM; in data set [11], 6.25 µM. Further, the entries for the “Percentage of cells in G2/M phase of cell cycle (significant accumulation)” value in [10] (vehicle control G2/M = 18.7%) and in data set [12] (vehicle control G2/M = 13.6%) were “G2/M =23.7%” and “G2/M =24.5%”, respectively.

In the case of `O=c1cc(-c2ccc(O)cc2)oc2cc(O)cc(O)c12` [Apigenin], the EC50 in data set [1] is 150 µM; in [4] (24 h, read-out: AP50 values (range in lymphoid cell lines)) it was 35 to 130 µM; in [18] it was 84 to 235 µM; in data set [6], 130 µM; in data set [21], 35 to 150 µM; in data set [13], 100 µM. In addition, the EC50 in data set [14] was 190 µM; in data set [15], 110 µM. In addition, the “The lowest dose of polyphenols at which there was a significant induction of apoptosis compared to the vehicle control” value in [1] and in data set [15] was 10 µM each time. Besides, the “Percentage of cells in S phase of cell cycle (significant accumulation)” value was “S =35%” in data set [2] (vehicle control S = 24.8%), “S = 50%” in data set [10] (vehicle control S = 34.6%) and “S =50.2%” in [12] (vehicle control S = 32.06%). For the same molecule, the “The lowest dose of polyphenols at which there was a significant inhibition of cell proliferation compared to the vehicle control” value in data set [3] amounted to 10 µM; in [5] it was 10 µM; in [9], 500 µM; in [16], 10 µM; in data set [17], 50 µM. Further, the IC50 is 500 µM in [5]; 100 to 500 µM in data set [19]; 140 to 195 µM in data set [20]; 100 to 500 µM in [7]; > 500 µM in [9]; 70 µM in data set [22]. Besides, the IC50 in data set [23] is 36 µM. Moreover, in data set [8] (vehicle control G2/M = 26.4%), the “Percentage of cells in G2/M phase of cell cycle (significant accumulation)” value is “G2/M =32%”.

For `O=c1c(O)c(-c2ccc(O)c(O)c2)oc2cc(O)cc(O)c12` [Quercetin], in data set [24] (50-100 mg dose), the plasma concentration is 750 to 1500 nM. The plasma half-life in data set [24] was 11 to 28 h. Also, the EC50 in data set [1] was > 50 µM; in data set [6] it was 50 µM; in data set [21], 19 to 50 µM; in data set [13], 50 µM; in [14], 205 µM; in data set [15], > 50 µM. Also, the “The lowest dose of polyphenols at which there was a significant induction of apoptosis compared to the vehicle control” value in data set [1] and in data set [15] was 10 µM in each case. Besides, in data set [2] (vehicle control G2/M = 7.5%), the “Percentage of cells in G2/M phase of cell cycle (significant accumulation)” value is on record as “G2/M =19%”. The “The lowest dose of polyphenols at which there was a significant inhibition of cell proliferation compared to the vehicle control” value amounted to 2 µM in [3]; 10 µM in data set [5]; 250 µM in data set [9]; 2 µM in data set [16]; 2 µM in [17]. Also, the IC50 in data set [5] was 155 µM; in data set [19], 33 to 155 µM; in data set [20], 8 to 20 µM; in data set [7], 8 to 33 µM; in data set [9] it was > 500 µM. Further, in data set [7] (times more potent than apigenin and chrysin), the “Potency relative to apigenin and chrysin” value was 5-10 times. The results for the “Percentage of cells in G0/G1 phase of cell cycle (significant accumulation)” value in data set [8], in data set [10] (vehicle control G0/G1 = 44.6%) and in data set [12] (vehicle control G0/G1 = 53.7%) were “G0/G1 =52%”, “G0/G1=52%” and “G0/G1=60%”, respectively.

Values taken from publication PMC3873039 (Anti-Cancer Agents in Medicinal Chemistry, 2013).
